≈ marks a conversion by molar mass, not a printed value. Calls of active or inactive are those of the source. No cut-off for these calls is given here.
Experiments:
[1] = tested on: Candida albicans; test: Antifungal activity against Candida albicans ATCC 10231 by NCCLS method; assay type: functional
Method in brief: (§1)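 Broth dilution per NCCLS yeast reference method, in HEPES-buffered RPMI with 1% DMSO. MIC80 is the lowest concentration giving more than 80% growth inhibition versus positive (no-drug) controls. Read by visual scoring, not absorbance. Highest level tested 125 µg/mL.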

[2] = tested on: Nakaseomyces glabratus; test: Antifungal activity against Candida glabrata ATCC 48435 by NCCLS method; assay type: functional; method in brief: as §1
[3] = tested on: Candida albicans; test: Antifungal activity against Candida albicans ATCC 10231 at 125 ug/ml by NCCLS method; assay type: functional, organism-based
[4] = tested on: Nakaseomyces glabratus; test: Antifungal activity against Candida glabrata ATCC 48435 at 125 ug/ml by NCCLS method; assay type: functional, organism-based

Row | MIC80 [1] | MIC80 [2] | Structure (SMILES) | Activity [3] | Activity [4]
1 | – | – | COc1ccc(S(=O)(=O)N/N=C/c2cc([N+](=O)[O-])ccc2O)cc1 | inactive | inactive
2 | – | – | O=S(=O)(N/N=C/c1ccccc1O)c1ccc2ccccc2c1 | inactive | inactive
3 | 16 µg/mL (≈ 50 µM) | 62 µg/mL (≈ 194 µM) | O=C(N/N=C/c1cc(Cl)ccc1O)c1ccc([N+](=O)[O-])cc1 | – | –
4 | – | – | O=S(=O)(N/N=C/c1cc(Cl)ccc1O)c1ccc2ccccc2c1 | inactive | inactive
5 | – | – | O=[N+]([O-])c1ccc(S(=O)(=O)N/N=C/c2cc(Cl)ccc2O)cc1 | inactive | inactive
6 | – | – | O=[N+]([O-])c1ccc(S(=O)(=O)N/N=C/c2cc(Br)ccc2O)cc1 | inactive | inactive
7 | – | – | Cc1ccc(S(=O)(=O)N/N=C/c2cc(C)ccc2O)cc1 | inactive | inactive
8 | – | – | Cc1ccc(S(=O)(=O)N/N=C/c2cc(Br)ccc2O)cc1 | inactive | inactive
9 | – | – | O=[N+]([O-])c1ccc(S(=O)(=O)N/N=C/c2ccccc2O)cc1 | inactive | inactive
10 | – | – | COc1ccc(O)c(/C=N/NS(=O)(=O)c2ccc3ccccc3c2)c1 | inactive | inactive
11 | – | – | COc1ccc(S(=O)(=O)N/N=C/c2cc(C)ccc2O)cc1 | inactive | inactive
12 | – | – | O=S(=O)(N/N=C/c1cc(Br)ccc1O)c1ccccc1 | inactive | inactive
13 | – | – | O=S(=O)(N/N=C/c1cc(Cl)ccc1O)c1ccc(Br)cc1 | inactive | inactive
14 | – | – | O=[N+]([O-])c1ccc(O)c(/C=N/NS(=O)(=O)c2ccc3ccccc3c2)c1 | inactive | inactive
15 | 2 µg/mL (≈ 8.32 µM) | 1 µg/mL (≈ 4.16 µM) | O=C(N/N=C/c1ccccc1O)c1ccccc1 [SALICYLALDEHYDE BENZOYL HYDRAZONE] | – | –
16 | 4 µg/mL (≈ 13.5 µM) | 125 µg/mL (≈ 422 µM) | CC(C)(C)c1ccc(C(=O)N/N=C/c2ccccc2O)cc1 | – | –
17 | 62 µg/mL (≈ 274 µM) | 8 µg/mL (≈ 35.4 µM) | Cc1ccc(O)c(/C=N/Nc2ccccc2)c1 | – | –
18 | – | – | Cc1ccc(S(=O)(=O)N/N=C/c2cc([N+](=O)[O-])ccc2O)cc1 | inactive | inactive
19 | – | – | O=[N+]([O-])c1ccc(O)c(/C=N/NS(=O)(=O)c2ccc(Br)cc2)c1 | inactive | inactive

Row | MIC80 [1] | MIC80 [2] | Structure (SMILES) | Activity [3] | Activity [4]
20 | 125 µg/mL (≈ 396 µM) | 2 µg/mL (≈ 6.34 µM) | COc1ccc(O)c(/C=N/NC(=O)c2ccc([N+](=O)[O-])cc2)c1 | – | –
21 | 8 µg/mL (≈ 27.5 µM) | 16 µg/mL (≈ 55 µM) | Oc1c(Br)cccc1/C=N/Nc1ccccc1 | – | –
22 | – | – | COc1ccc(S(=O)(=O)N/N=C/c2cc(Br)ccc2O)cc1 | inactive | inactive
23 | – | – | COc1ccc(O)c(/C=N/NS(=O)(=O)c2ccc(C)cc2)c1 | inactive | inactive
24 | 8 µg/mL (≈ 20.1 µM) | 31 µg/mL (≈ 77.9 µM) | O=C(N/N=C/c1cc(Br)cc(Br)c1O)c1ccccc1 | – | –
25 | – | – | COc1ccc(O)c(/C=N/NS(=O)(=O)c2ccccc2)c1 | inactive | inactive
26 | – | – | Cc1ccc(O)c(/C=N/NS(=O)(=O)c2ccc([N+](=O)[O-])cc2)c1 | inactive | inactive
27 | 125 µg/mL (≈ 373 µM) | 62 µg/mL (≈ 185 µM) | O=C(N/N=C/c1cc(Br)ccc1O)c1ccc(O)cc1 | – | –
28 | 1 µg/mL (≈ 2.75 µM) | 2 µg/mL (≈ 5.49 µM) | O=C(N/N=C/c1cc(Br)ccc1O)c1ccc([N+](=O)[O-])cc1 | – | –
29 | 125 µg/mL (≈ 445 µM) | 125 µg/mL (≈ 445 µM) | Oc1c(Cl)cc(Cl)cc1/C=N/Nc1ccccc1 | – | –
30 | 125 µg/mL (≈ 650 µM) | 62 µg/mL (≈ 322 µM) | CC(C)(C)c1cccc(/C=N/N)c1O | – | –
31 | 31 µg/mL (≈ 136 µM) | 2 µg/mL (≈ 8.76 µM) | Oc1ccc(/C=N/Nc2ccccc2)c(O)c1 | – | –
32 | 1 µg/mL (≈ 2.26 µM) | 125 µg/mL (≈ 282 µM) | O=C(N/N=C/c1cc(Br)cc(Br)c1O)c1ccc([N+](=O)[O-])cc1 | – | –
33 | 62 µg/mL (≈ 363 µM) | 31 µg/mL (≈ 182 µM) | N/N=C/c1cc(Cl)ccc1O | – | –
34 | 125 µg/mL (≈ 486 µM) | 4 µg/mL (≈ 15.5 µM) | O=[N+]([O-])c1ccc(N/N=C/c2ccccc2O)cc1 | – | –
35 | 31 µg/mL (≈ 87.5 µM) | 125 µg/mL (≈ 353 µM) | O=C(N/N=C/c1cc(Cl)cc(Cl)c1O)c1ccc([N+](=O)[O-])cc1 | – | –
36 | 4 µg/mL (≈ 12.5 µM) | 2 µg/mL (≈ 6.27 µM) | O=C(N/N=C/c1cccc(Br)c1O)c1ccccc1 | – | –
37 | 31 µg/mL (≈ 126 µM) | 31 µg/mL (≈ 126 µM) | Oc1ccc(Cl)cc1/C=N/Nc1ccccc1 | – | –
38 | 16 µg/mL (≈ 54.4 µM) | 8 µg/mL (≈ 27.2 µM) | N/N=C/c1cc(Br)cc(Br)c1O | – | –

Row | MIC80 [1] | MIC80 [2] | Structure (SMILES) | Activity [3] | Activity [4]
39 | 16 µg/mL (≈ 62.4 µM) | 8 µg/mL (≈ 31.2 µM) | O=C(N/N=C/c1ccccc1O)c1ccccc1O | – | –
40 | 16 µg/mL (≈ 55.9 µM) | 16 µg/mL (≈ 55.9 µM) | COc1ccc(O)c(/C=N/NC(=O)c2ccccc2O)c1 | – | –
41 | 31 µg/mL (≈ 90.8 µM) | 125 µg/mL (≈ 366 µM) | CC(C)(C)c1cccc(/C=N/NC(=O)c2ccc([N+](=O)[O-])cc2)c1O | – | –
42 | 8 µg/mL (≈ 23.9 µM) | 62 µg/mL (≈ 185 µM) | O=C(N/N=C/c1cc(Br)ccc1O)c1ccccc1O | – | –
43 | 4 µg/mL (≈ 14.8 µM) | 0.5 µg/mL (≈ 1.85 µM) | COc1ccc(O)c(/C=N/NC(=O)c2ccccc2)c1 | – | –
44 | 31 µg/mL (≈ 85.1 µM) | 31 µg/mL (≈ 85.1 µM) | O=C(N/N=C/c1cccc(Br)c1O)c1ccc([N+](=O)[O-])cc1 | – | –
45 | 8 µg/mL (≈ 25.9 µM) | 16 µg/mL (≈ 51.8 µM) | O=C(N/N=C/c1cc(Cl)cc(Cl)c1O)c1ccccc1 | – | –
46 | 31 µg/mL (≈ 128 µM) | 31 µg/mL (≈ 128 µM) | COc1ccc(O)c(/C=N/Nc2ccccc2)c1 | – | –
47 | 31 µg/mL (≈ 121 µM) | 1 µg/mL (≈ 3.9 µM) | O=C(N/N=C/c1ccc(O)cc1O)c1ccccc1 | – | –
48 | 125 µg/mL (≈ 414 µM) | 62 µg/mL (≈ 205 µM) | O=[N+]([O-])c1ccc(N/N=C/c2cc([N+](=O)[O-])ccc2O)cc1 | – | –
49 | 16 µg/mL (≈ 56.1 µM) | 16 µg/mL (≈ 56.1 µM) | O=C(N/N=C/c1cc([N+](=O)[O-])ccc1O)c1ccccc1 | – | –
50 | 2 µg/mL (≈ 6.27 µM) | 2 µg/mL (≈ 6.27 µM) | O=C(N/N=C/c1cc(Br)ccc1O)c1ccccc1 | – | –
51 | 31 µg/mL (≈ 144 µM) | 62 µg/mL (≈ 288 µM) | N/N=C/c1cc(Br)ccc1O | – | –
52 | 62 µg/mL (≈ 407 µM) | 31 µg/mL (≈ 204 µM) | N/N=C/c1ccc(O)cc1O | – | –
53 | 16 µg/mL (≈ 75.4 µM) | 16 µg/mL (≈ 75.4 µM) | Oc1ccccc1/C=N/Nc1ccccc1 | – | –
54 | 31 µg/mL (≈ 121 µM) | 16 µg/mL (≈ 62.2 µM) | O=[N+]([O-])c1ccc(O)c(/C=N/Nc2ccccc2)c1 | – | –
55 | 31 µg/mL (≈ 106 µM) | 31 µg/mL (≈ 106 µM) | Oc1ccc(Br)cc1/C=N/Nc1ccccc1 | – | –
56 | 16 µg/mL (≈ 78 µM) | 62 µg/mL (≈ 302 µM) | N/N=C/c1cc(Cl)cc(Cl)c1O | – | –

Row | Structure (SMILES) | MIC80 [1] | MIC80 [2] | Activity [3] | Activity [4]
57 | O=C(N/N=C/c1ccc(/C=N/NC(=O)c2ccc([N+](=O)[O-])cc2)cc1)c1ccc([N+](=O)[O-])cc1 | inactive | inactive | – | –
58 | O=[N+]([O-])c1ccc(N/N=C/c2ccccc2O)c([N+](=O)[O-])c1 | inactive | inactive | – | –
59 | Cc1ccc(O)c(/C=N/NC(=O)c2ccc(O)cc2)c1 | inactive | 1 µg/mL (≈ 3.7 µM) | – | –
60 | O=[N+]([O-])c1ccc(N/N=C/c2cc(Cl)cc(Cl)c2O)cc1 | inactive | 62 µg/mL (≈ 190 µM) | – | –
61 | O=C(N/N=C/c1cc(Cl)ccc1O)c1ccc(O)cc1 | inactive | 62 µg/mL (≈ 213 µM) | – | –
62 | Cc1ccc(O)c(/C=N/Nc2ccc([N+](=O)[O-])cc2)c1 | inactive | inactive | – | –
63 | Oc1c(Br)cc(Br)cc1/C=N/Nc1ccccc1 | inactive | 62 µg/mL (≈ 168 µM) | – | –
64 | O=C(N/N=C/c1ccc(O)cc1O)c1ccc([N+](=O)[O-])cc1 | inactive | 0.5 µg/mL (≈ 1.66 µM) | – | –
65 | CC(C)(C)c1cccc(/C=N/Nc2ccc([N+](=O)[O-])cc2)c1O | inactive | inactive | – | –
66 | O=Cc1ccc(/C=N/Nc2ccc([N+](=O)[O-])cc2[N+](=O)[O-])cc1 | inactive | inactive | – | –
67 | N/N=C/c1cc([N+](=O)[O-])ccc1O | inactive | 31 µg/mL (≈ 171 µM) | – | –
68 | CC(C)(C)c1cccc(/C=N/NC(=O)c2ccccc2)c1O | inactive | inactive | – | –
69 | O=[N+]([O-])c1ccc(N/N=C/c2cc(Br)cc(Br)c2O)cc1 | inactive | 62 µg/mL (≈ 149 µM) | – | –
70 | O=C(N/N=C/c1cc([N+](=O)[O-])cc([N+](=O)[O-])c1O)c1ccccc1 | inactive | inactive | – | –
71 | Cc1ccc(O)c(/C=N/NC(=O)c2ccccc2O)c1 | 16 µg/mL (≈ 59.2 µM) | inactive | – | –
72 | C(=N\Nc1ccccc1)/c1ccc(/C=N/Nc2ccccc2)cc1 | inactive | 125 µg/mL (≈ 398 µM) | – | –
73 | O=[N+]([O-])c1ccc(N/N=C/c2cccc(Br)c2O)cc1 | inactive | inactive | – | –
74 | O=C(N/N=C/c1cc(Cl)ccc1O)c1ccccc1O | 8 µg/mL (≈ 27.5 µM) | inactive | – | –
75 | O=[N+]([O-])c1ccc(N/N=C/c2cc(Br)ccc2O)cc1 | inactive | inactive | – | –
76 | O=[N+]([O-])c1ccc(N/N=C/c2ccc(O)cc2O)c([N+](=O)[O-])c1 | inactive | inactive | – | –
77 | O=C(N/N=C/c1ccccc1O)c1ccc(O)cc1 | inactive | 4 µg/mL (≈ 15.6 µM) | – | –
78 | O=[N+]([O-])c1ccc(N/N=C/c2cc(Cl)ccc2O)cc1 | inactive | 62 µg/mL (≈ 213 µM) | – | –
79 | CC(C)(C)c1cccc(/C=N/Nc2ccccc2)c1O | inactive | inactive | – | –
80 | O=[N+]([O-])c1ccc(N/N=C/c2ccc(O)cc2O)cc1 | inactive | 1 µg/mL (≈ 3.66 µM) | – | –
81 | Oc1ccccc1/C=N/N=C/c1ccccc1O | inactive | inactive | – | –
82 | O=C(N/N=C/c1cc([N+](=O)[O-])ccc1O)c1ccc([N+](=O)[O-])cc1 | inactive | 16 µg/mL (≈ 48.4 µM) | – | –
83 | Cc1ccc(C)c(N/N=C/c2ccccc2O)c1 | inactive | inactive | – | –
84 | COc1ccc(O)c(/C=N/NC(=O)c2ccc(O)cc2)c1 | inactive | 4 µg/mL (≈ 14 µM) | – | –
85 | O=C(N/N=C/c1ccc(/C=N/NC(=O)c2ccccc2)cc1)c1ccccc1 | inactive | inactive | – | –
